From publication PMC9312093 (ACS Bio & Med Chem Au, 2022) come the findings set out here.

The target of this assay is T1, human ERO1α (Homo sapiens, UniProt Q96HE7, C104A/C131A/C166A).
T1 sequence (Q96HE7 22-468 C104A/C131A/C166A): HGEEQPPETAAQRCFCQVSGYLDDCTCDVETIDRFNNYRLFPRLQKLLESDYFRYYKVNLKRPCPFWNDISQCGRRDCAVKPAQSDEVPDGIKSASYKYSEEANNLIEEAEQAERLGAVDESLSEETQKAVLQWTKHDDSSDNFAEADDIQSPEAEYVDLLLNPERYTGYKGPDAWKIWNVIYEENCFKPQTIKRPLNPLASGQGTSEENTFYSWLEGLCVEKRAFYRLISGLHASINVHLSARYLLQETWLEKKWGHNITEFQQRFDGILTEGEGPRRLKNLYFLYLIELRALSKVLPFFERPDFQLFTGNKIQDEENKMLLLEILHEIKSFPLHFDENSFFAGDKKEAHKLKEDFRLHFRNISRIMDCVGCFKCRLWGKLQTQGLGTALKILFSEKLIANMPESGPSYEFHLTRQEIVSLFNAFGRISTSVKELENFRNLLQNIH
Description: Recombinant ERO1α enzyme assay. The following applies: up to 200 µM; FAD covalent modifiers. Format: biochemical. Put shortly: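 Hyperactive human ERO1α (a.a. 22-468, C104A/C131A/C166A) and human PDI (a.a. 18-479) were used, each at 0.0625 mg/mL, with rising test compound concentrations. Activity was quantified by Amplex Red. Data are mean ± S.D. of 3 independent experiments, each run in triplicate.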

Regarding `N[C@@H]1C[C@H]1c1ccccc1` (racemic) [tranylcypromine], the “inhibition of ERO1α activity, concentration-response” value is listed as “did not inhibit”.
